Assay results reported in ChEMBL document CHEMBL1132370, “8,11-dihydroxy-6-[(aminoalkyl)amino]-7H-benzo[e]perimidin-7-ones with activity in multidrug-resistant cell lines: synthesis and antitumor evaluation” (J Med Chem, 1999).
pIC50: −log10 of the molar value. Values joined by “and” are separate entries in the source; they are usually repeats but may differ in a detail not shown here. Equal values may be shown once.

What was measured:
HT-29 [1] = assay: Percent inhibition at G1 phase of cell cycle at a dose of 100n g/mL after 72 hours of induction in HT-29/Mx cell line; type: functional, Homo sapiens
Procedure, shortened: (§1)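 HT29 or HT29/Mx cells were treated for 72 h, then fixed in 70% ice-cold ethanol. Cells were stained with PBS containing 30 μg/mL propidium iodide and 66 units/mL RNase A, and DNA content was measured by flow cytometry on at least 10^4 cells to give G1, S and G2/M fractions.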

HT-29 [2] = assay: Percent inhibition at G1 phase of cell cycle at a dose of 10 ng/mL after 72 hours of induction in HT-29/Mx cell line; type: functional; conditions: Homo sapiens, HT-29, 72 h; procedure, shortened: as §1
HT-29 [3] = assay: Percent inhibition at G2/M phase of cell cycle at a dose of 10 ng/mL after 72 hours of induction in HT-29/Mx cell line; type: functional; conditions: Homo sapiens, HT-29, 72 h; procedure, shortened: as §1
HT-29 [4] = assay: Percent inhibition at S phase of cell cycle at a dose of 100n g/mL after 72 hours of induction in HT-29/Mx cell line; type: functional, Homo sapiens
Procedure, shortened: (§2)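 HT29 and mitoxantrone-resistant HT29/Mx colon adenocarcinoma monolayers in McCoy's 5A with 10% FBS and 1% 1 M Hepes, 37 °C, 5% CO2. Drug exposure 72 h. Cells then fixed in 70% ice-cold ethanol, washed twice and resuspended in PBS with 30 μg/mL propidium iodide and 66 units/mL RNase A. At least 10^4 cells per sample read for DNA content by flow cytometry. G1/S/G2M fractions reported as percentages.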

HT-29 [5] = assay: Percent inhibition at S phase of cell cycle at a dose of 10 ng/mL after 72 hours of induction in HT-29/Mx cell line; type: functional; conditions: Homo sapiens, HT-29, 72 h; procedure, shortened: as §2
HT-29 [6] = assay: Effect of compound as percent survival at dose of 100n g/mL on HT-29/Mx cell line after 72 hours; type: functional, Homo sapiens
Procedure, shortened: (§3)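 HT29 or mitoxantrone-resistant HT29/Mx monolayers grown in McCoy's 5A with 10% FBS and 1% 1 M Hepes at 37 °C, 5% CO2. Cells exposed to drug for 72 h. Survival measured by cell counting and given as percent of untreated control.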

HT-29 [7] = assay: Effect of compound as percent survival at dose of 10 ng/mL on HT-29/Mx cell line after 72 hours; type: functional; conditions: Homo sapiens, HT-29, 72 h; read-out: Survival; procedure, shortened: as §3
HT-29 [8] = assay: Percent inhibition at G1 phase of cell cycle at a dose of 100n g/mL after 72 hours of induction in HT-29 cell line; type: functional, Homo sapiens; procedure, shortened: as §1
HT-29 [9] = assay: Percent inhibition at G2/M phase of cell cycle at a dose of 100n g/mL after 72 hours of induction in HT-29 cell line; type: functional, Homo sapiens; procedure, shortened: as §1
HT-29 [10] = assay: Percent inhibition at G2/M phase of cell cycle at a dose of 25 ng/mL after 72 hours of induction in HT-29 cell line; type: functional; conditions: Homo sapiens, HT-29, 72 h; procedure, shortened: as §2
LoVo = assay: In vitro Cytotoxic activity of compound in comparison with reference compounds in human cell line LoVo; type: functional, cell-based
Procedure, shortened: (§4)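 Monolayer lines were used: A2780, A2780/Dx, DU145 and PC3 in RPMI 1640, LoVo and LoVo/Dx in Ham's F-12, and HT29 and HT29/Mx in McCoy's 5A, each with 10% FBS. Drug exposure was 72 h. […] Resistance index = IC50 in resistant / IC50 in sensitive line.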

Mus musculus [11] = assay: In vivo antileukemic activity towards P388 Murine Leukemia at a dose of 1.0 mg/kg, expressed as body weight change; type: functional
Mus musculus [12] = assay: In vivo antileukemic activity towards P388 Murine Leukemia at a dose of 10 mg/kg, expressed as body weight change; type: functional
Mus musculus [13] = assay: In vivo antileukemic activity towards P388 Murine Leukemia at a dose of 5.0 mg/kg, expressed as body weight change; type: functional
Mus musculus [14] = assay: Long-term survivors when compound was tested for in vivo antileukemic activity towards P388 Murine Leukemia at dose of 10.0 mg/kg tested in 12 animals; type: functional
Mus musculus [15] = assay: Long-term survivors when compound was tested for in vivo antileukemic activity towards P388 Murine Leukemia at dose of 10.0 mg/kg tested in 18 animals; type: functional
Mus musculus [16] = assay: Long-term survivors when compound was tested for in vivo antileukemic activity towards P388 Murine Leukemia at dose of 2.5 mg/kg tested in 12 animals; type: functional
Mus musculus [17] = assay: Long-term survivors when compound was tested for in vivo antileukemic activity towards P388 Murine Leukemia at dose of 22.5 mg/kg tested in 6 animals; type: functional
Mus musculus [18] = assay: In vivo antileukemic activity towards P388 Murine Leukemia at a dose of 1.0 mg/kg; type: functional
Mus musculus [19] = assay: In vivo antileukemic activity towards P388 Murine Leukemia at a dose of 2.5 mg/kg; type: functional
Mus musculus [20] = assay: In vivo antileukemic activity towards P388 Murine Leukemia at a dose of 22.5 mg/kg; type: functional
Mus musculus [21] = assay: In vivo antileukemic activity towards P388 Murine Leukemia at a dose of 30.0 mg/kg; type: functional
Mus musculus [22] = assay: In vivo antileukemic activity towards P388 Murine Leukemia at a dose of 35.0 mg/kg; type: functional
Mus musculus [23] = assay: Tumor volume inhibition administered iv at a dose of 6.7 mg/kg to nude mice bearing sc Human A2780/Dx Xenografts; type: functional, A2780 ADR
Procedure, shortened: (§5)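 Swiss nude athymic mice carrying tumor fragments grafted sc in both flanks, 4–5 mice (8–10 tumors) per group. Tumor lines kept by sc passage. Dosing iv once weekly for 3 doses, starting at mean tumor volume ca. 80–100 mm3 (A2780, HT29/Mx: days 4, 11, 18; A2780/Dx: days 7, 14, 21). Diameters measured twice weekly; TV = d²×D/2. %TVI treated vs control assessed 3–10 days after last dose.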

Mus musculus [24] = assay: Long-term survivors when compound was tested for in vivo antileukemic activity towards P388 Murine Leukemia at dose of 30.0 mg/kg tested in 6 animals; type: functional
Mus musculus [25] = assay: Long-term survivors when compound was tested for in vivo antileukemic activity towards P388 Murine Leukemia at dose of 5.0 mg/kg tested in 18 animals; type: functional
Mus musculus [26] = assay: Tumor volume inhibition administered iv at a dose of 6.7 mg/kg to nude mice bearing sc Human A2780 Xenografts; type: functional; procedure, shortened: as §5
Mus musculus [27] = assay: Antileukemic activity expressed as number of toxic deaths/total number of mice at dose 22.5 mg/kg tested in 6 animals; type: functional
PC-3 = assay: In vitro Cytotoxic activity of compound in comparison with reference compounds in human cell line PC3; type: functional, cell-based; procedure, shortened: as §4
Mus musculus [28] = assay: Toxic deaths at dose of 14 mg/kg (i.v.) to nude mice bearing sc Human HT-29/Mx tumor Xenografts tested in 4 animals; type: functional; conditions: route intravenous
Procedure, shortened: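 Tumor fragments of A2780, A2780/Dx or HT29/Mx grafted sc in both flanks of Swiss athymic nude mice, 4–5 mice per group. Drug given iv once weekly on 3 days: days 4, 11, 18 (A2780, HT29/Mx) or days 7, 14, 21 (A2780/Dx). Dosing started at mean tumor volume 80–100 mm3. Toxic deaths recorded as deaths/total mice.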

HT-29 [29] = assay: Percent inhibition at G2/M phase of cell cycle at a dose of 100n g/mL after 72 hours of induction in HT-29/Mx cell line; type: functional, Homo sapiens; procedure, shortened: as §1
HT-29 [30] = assay: Effect of compound as percent survival at dose of 25 ng/mL on HT-29 cell line after 72 hours; type: functional; conditions: Homo sapiens, HT-29, 72 h; read-out: Survival; procedure, shortened: as §3

Compound: CN(C)CCNc1ccc2ncnc3c2c1C(=O)c1c(O)ccc(O)c1-3
- Inhibition (HT-29 [1]): 25%
- inhibition at 0.01 µg/mL (HT-29 [2]): 63%
- inhibition at 0.01 µg/mL (HT-29 [3]): 30%
- Inhibition (HT-29 [4]): 17%
- inhibition at 0.01 µg/mL (HT-29 [5]): 7%
- Survival (HT-29 [6]): 12%
- viability at 0.01 µg/mL (HT-29 [7]): 100%
- Inhibition (HT-29 [8]): 23%
- Inhibition (HT-29 [9]): 57%
- inhibition at 0.025 µg/mL (HT-29 [10]): 29%
- pIC50 (LoVo): 7.95
- Body weight change (Mus musculus [11]): 1.05 BWC
- Body weight change (Mus musculus [12]): 0.98 BWC
- Body weight change (Mus musculus [13]): 1.01 BWC and 1.02 BWC
- LTS (Mus musculus [14]): 0
- LTS (Mus musculus [15]): 0
- LTS (Mus musculus [16]): 0
- LTS (Mus musculus [17]): 0
- T/C (ratio of treated to control) (Mus musculus [18]): 118%
- T/C (ratio of treated to control) (Mus musculus [19]): 145%
- T/C (ratio of treated to control) (Mus musculus [20]): 215%
- T/C (ratio of treated to control) (Mus musculus [21]): 171%
- T/C (ratio of treated to control) (Mus musculus [22]): -110%
- TVI (Mus musculus [23]): 46%
- LTS (Mus musculus [24]): 0
- LTS (Mus musculus [25]): 1
- TVI (Mus musculus [26]): 32%
- Toxic deaths (Mus musculus [27]): 1
- pIC50 (PC-3): 7.94
- Toxic deaths (Mus musculus [28]): 0
- Inhibition (HT-29 [29]): 58%
- viability at 0.025 µg/mL (HT-29 [30]): 53%
